This note sets out measurements from ChEMBL document CHEMBL1122803, “Folate antagonists. 22. Antimalarial and antibacterial effects of 2,4-diamino-6-quinazolinesulfonamides” (1984).

In brackets after ≈: the same amount, converted by molar mass. Some results are limits rather than exact numbers.

Assay [1] deals with Plasmodium berghei. In words: Antimalarial activity as change in MST against drug-sensitive Plasmodium berghei infected mice (Mus musculus) at 160 mg/kg subcutaneous dose after 72 hr. It is filed as functional.
Assay [2] relates to Plasmodium berghei. Put plainly: Antimalarial activity as change in MST against drug-sensitive Plasmodium berghei infected mice (Mus musculus) at 20 mg/kg subcutaneous dose after 72 hr. It is filed as functional.
Assay [3] deals with Plasmodium berghei. Put plainly: Antimalarial activity as change in MST for drug-sensitive Plasmodium berghei infected mice (Mus musculus) after 72 hrs at 320 mg/kg subcutaneous dose. It is filed as functional.
Assay [4] concerns Plasmodium berghei. In words: Antimalarial activity as change in MST for drug-sensitive Plasmodium berghei infected mice (Mus musculus) at 80 mg/kg subcutaneous dose over 72 hr. It is filed as functional.
The test system of assay [5] is Plasmodium berghei. In words: Antimalarial activity as change in MST for drug-sensitive Plasmodium berghei infected mice (Mus musculus) at 40 mg/kg subcutaneous dose over 72 hr. Type of assay: functional.
Assay [6] relates to Plasmodium berghei. Put plainly: Antimalarial activity as change in MST for drug-sensitive Plasmodium berghei infected mice (Mus musculus) at 640 mg/kg subcutaneous dose over 72 hr. Type of assay: functional.
The subject of assay [7] is Plasmodium berghei. In words: Antimalarial activity as toxic deaths 2-5 days post infection for drug-sensitive Plasmodium berghei infected mice (Mus musculus) at 320 mg/kg subcutaneous dose over 72 hr. It is filed as functional. An outline of the steps: (§1)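 P. berghei (drug-sensitive) infected mice dosed once subcutaneously 72 h postinfection, compound in sesame or peanut oil. Read-out is the count of deaths on days 2–5 after infection, attributed to drug toxicity. Five animals per dose level, or 10 where indicated.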

Assay [8] relates to Plasmodium berghei. In words: Antimalarial activity as survivor numbers at day 60 for drug-sensitive Plasmodium berghei infected mice (Mus musculus) at 80 mg/kg subcutaneous dose over 72 hr. It is filed as functional. An outline of the steps:
(§2)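 Mice infected with drug-sensitive P. berghei got one subcutaneous dose in sesame or peanut oil 72 h postinfection. Read-out is the number of mice alive at 60 days postinfection, termed "cured", without subinoculation to confirm parasitological cure. Groups of five per dose, or 10 where indicated.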

The test system of assay [9] is Plasmodium berghei. In words: Antimalarial activity as survivor numbers at day 60 against drug-sensitive Plasmodium berghei infected mice (Mus musculus) at 160 mg/kg subcutaneous dose after 72 hr. It is filed as functional. An outline of the steps:
as §2

For assay [10], the system named is Plasmodium berghei. In words: Antimalarial activity as toxic deaths 2-5 days post infection for drug-sensitive Plasmodium berghei infected mice (Mus musculus) at 640 mg/kg subcutaneous dose over 72 hr. It is filed as functional. An outline of the steps:
as §1

In assay [11] the test system is Plasmodium berghei. Put plainly: Antimalarial activity as survivor numbers at day 60 for drug-sensitive Plasmodium berghei infected mice (Mus musculus) at 320 mg/kg subcutaneous dose over 72 hr. Type of assay: functional. In short, it runs like this: as §2
For assay [12], the system named is Plasmodium berghei. In words: Antimalarial activity as survivor number at day 60 for drug-sensitive Plasmodium berghei infected mice (Mus musculus) at 640 mg/kg subcutaneous dose over 72 hr. It is filed as functional. An outline of the steps: as §2
In assay [13] the test system is Plasmodium berghei. Put plainly: Antimalarial activity as survivor numbers at day 60 against drug-sensitive Plasmodium berghei infected mice (Mus musculus) at 20 mg/kg subcutaneous dose after 72 hr. It is filed as functional. In short, it runs like this: as §2
Assay [14] concerns Plasmodium berghei. In words: Antimalarial activity as change in MST against drug-sensitive Plasmodium berghei infected mice (Mus musculus) at 160 mg/kg subcutaneous dose after 72h. Type of assay: functional.
The test system of assay [15] is Plasmodium berghei. Put plainly: Antimalarial activity as change in MST against drug-sensitive Plasmodium berghei infected mice (Mus musculus) at 20 mg/kg subcutaneous dose after 72h. Type of assay: functional.
Assay [16] relates to Staphylococcus aureus. Put plainly: In vitro antibacterial activity against […] S 18713. It is filed as functional. In short, it runs like this:
(§3)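 Antibacterial testing in vitro by gradient-plate test. Read-out was the minimum inhibitory concentration, with values exceeding 25 reported as >25.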

Assay [17] has as its system Pseudomonas aeruginosa. In words: In vitro against Pseudomonas aeruginosa 28. by gradient-plate test. It is filed as functional. In short, it runs like this:
as §3

In assay [18] the test system is Plasmodium berghei. In words: Antimalarial activity as change in MST for drug-sensitive Plasmodium berghei infected mice (Mus musculus) at 40 mg/kg subcutaneous dose over 72hr. Type of assay: functional.
Assay [19] deals with Mycobacterium tuberculosis. In words: In vitro antibacterial activity against Mycobacterium tuberculosis H37Rv. It is filed as functional. In short, it runs like this:
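Mycobacterium tuberculosis tested in vitro by gradient-plate test; minimum inhibitory concentration reported.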

A further assay relates to Shigella sonnei. Put plainly: In vitro antibacterial activity against Shigella sonnei C-10. Type of assay: functional. In short, it runs like this: as §3
Assay [20] deals with Escherichia coli. Put plainly: Compound was tested in vitro against Escherichia coli Vogel. by gradient-plate test. Type of assay: functional. In short, it runs like this:
as §3

Assay [21] concerns Plasmodium berghei. In words: Antimalarial activity as change in MST for drug-sensitive Plasmodium berghei infected mice (Mus musculus) at 80mg/kg subcutaneous dose over 72h. Type of assay: functional.
The test system of assay [22] is Staphylococcus aureus. In words: In vitro antibacterial activity against […] U.C-76. Type of assay: functional. In short, it runs like this: as §3
For another assay, the system named is Enterococcus faecalis. In words: In vitro antibacterial activity against Streptococcus faecalis MGH-2. Type of assay: functional. An outline of the steps: as §3
The subject of assay [23] is Plasmodium berghei. Put plainly: Antimalarial activity as survivor numbers at day 60 for drug-sensitive Plasmodium berghei infected mice (Mus musculus) at 320 mg/kg over 72 hr. It is filed as functional. An outline of the steps: as §2
The test system of assay [24] is Plasmodium berghei. In words: In vivo antimalarial activity against drug-sensitive Plasmodium berghei in mice (Mus musculus) after 320 mg/kg subcutaneous dose for 72 hrs as survivors 60 days post infection.
The subject of assay [25] is Plasmodium berghei. Put plainly: Antimalarial activity as survivor numbers at day 60 for drug-sensitive Plasmodium berghei infected mice (Mus musculus) at 640 mg/kg subcutaneous dose over 72 hr. It is filed as functional. An outline of the steps:
as §2

The subject of assay [26] is Escherichia coli. In words: Tested in vitro against Escherichia coli Vogel. by gradient-plate test. It is filed as functional. An outline of the steps:
as §3

Assay [27] relates to Pseudomonas aeruginosa. Put plainly: Compound was tested in vitro against Pseudomonas aeruginosa 28. by gradient-plate test. It is filed as functional. In short, it runs like this:
as §3

Assay [28] deals with Plasmodium berghei. In words: Antimalarial activity as survivor numbers at day 60 for drug-sensitive Plasmodium berghei infected mice (Mus musculus) at 40 mg/kg over 72 hr. It is filed as functional. In short, it runs like this: as §2
Assay [29] deals with Plasmodium berghei. Put plainly: Antimalarial activity as toxic deaths 2-5 days post infection for drug-sensitive Plasmodium berghei infected mice (Mus musculus) at 320 mg/kg subcutaneous dose over 72 hrs. It is filed as functional. An outline of the steps:
as §1

For assay [30], the system named is Plasmodium berghei. In words: Antimalarial activity as survivor number at day 60 against drug-sensitive Plasmodium berghei infected mice (Mus musculus) at 160 mg/kg subcutaneous dose after 72 hr. Type of assay: functional. In short, it runs like this: as §2
For assay [31], the system named is Plasmodium berghei. Put plainly: Antimalarial activity as survivor numbers at day 60 for drug-sensitive Plasmodium berghei infected mice (Mus musculus) at 320 mg/kg subcutaneous dose over 72 hrs. Type of assay: functional. In short, it runs like this: as §2
Assay [32] relates to Plasmodium berghei. Put plainly: Antimalarial activity as survivor numbers at day 60 for drug-sensitive Plasmodium berghei infected mice (Mus musculus) at 40 mg/kg subcutaneous dose over 72 hr. It is filed as functional. In short, it runs like this:
as §2

On to `CC1(C)N=C(N)N=C(N)N1c1ccc(Cl)cc1.Cl` [CHLORCYCLOGUANIL HYDROCHLORIDE], for which the “Delta MST” value came to 5 days with Plasmodium berghei [1]; 7.9 days in the assay with Plasmodium berghei [2]; 3 days in the assay with Plasmodium berghei [3]; 21.6 days with Plasmodium berghei [4]; 13.4 days in the assay on Plasmodium berghei [5]; 5 days in the assay with Plasmodium berghei [6].
Take `CCc1nc(N)nc(N)c1-c1ccc(Cl)cc1` [PYRIMETHAMINE]: the figures for the toxic deaths in the assay on Plasmodium berghei [7] and in the assay on Plasmodium berghei [10] were 3 and 2, respectively. The “Delta MST” value with Plasmodium berghei [5] is 1 days; in the assay with Plasmodium berghei [13], 7.7 days. In addition, the survivors at day 60 with Plasmodium berghei [8] came out at 3; in the assay with Plasmodium berghei [9], 5; in the assay with Plasmodium berghei [11], 2; in the assay on Plasmodium berghei [12], 1.
For orientation: MIC means the lowest concentration that inhibits growth of the organism. Higher therefore signals weaker potency. As for `CN(C)S(=O)(=O)c1ccc2nc(N)nc(N)c2c1Cl`, the “Delta MST” value in the assay on Plasmodium berghei [14] came to 17 days; in the assay with Plasmodium berghei [15], 7.5 days; in the assay with Plasmodium berghei [3] it was 23.9 days; with Plasmodium berghei [18] it was 10.3 days; in the assay on Plasmodium berghei [21], 12.2 days. Besides, the MIC with Staphylococcus aureus [16] was over 25 mg/L; with Pseudomonas aeruginosa [17] it was over 25 mg/L; in assay [19], over 25 mg/L; with Shigella sonnei it was 5 mg/L (≈ 16.6 µM); against Escherichia coli [20] it was 5 mg/L (≈ 16.6 µM); in the assay on Staphylococcus aureus [22] it was 15 mg/L (≈ 49.7 µM). In addition, in the assay on Enterococcus faecalis, the MIC is under 0.25 mg/L. The compound further gave a survivors at day 60 in the assay on Plasmodium berghei [12] of 1.
On to `CN(C)S(=O)(=O)c1ccc2nc(N)nc(N)c2c1`, for which the “Delta MST” value in the assay with Plasmodium berghei [14] is 15.9 days; in the assay with Plasmodium berghei [15], 7.3 days; in the assay on Plasmodium berghei [23] it was 5 days; with Plasmodium berghei [5] it was 8.7 days; in the assay with Plasmodium berghei [21], 16.1 days.
`Nc1nc(N)c2cc(S(=O)(=O)N3CCCC3)ccc2n1`: the “Delta MST” value worked out at 8.7 days with Plasmodium berghei [14], 0.5 days in the assay with Plasmodium berghei [15], 5 days in the assay on Plasmodium berghei [18] and 6.9 days with Plasmodium berghei [21]. For the same compound, the survivors at day 60 came to 5 with Plasmodium berghei [24] and 10 with Plasmodium berghei [25]. Besides, the minimum inhibitory concentration (MIC) against Staphylococcus aureus [16] was 2 mg/L (≈ 6.82 µM); in [19] it was 10 mg/L (≈ 34.1 µM); in the assay on Escherichia coli [26], 10 mg/L (≈ 34.1 µM); against Pseudomonas aeruginosa [27] it was over 25 mg/L; with Shigella sonnei, over 25 mg/L; against Staphylococcus aureus [22], under 0.25 mg/L. In the assay with Enterococcus faecalis, this compound showed an MIC of under 0.25 mg/L.
Regarding `Nc1nc(N)c2c(Cl)c(NCc3ccc(Cl)c(Cl)c3)ccc2n1`, the survivors at day 60 in the assay on Plasmodium berghei [8], in the assay on Plasmodium berghei [9] and in the assay with Plasmodium berghei [28] was 5 each time. In addition, the toxic deaths with Plasmodium berghei [10] and in the assay on Plasmodium berghei [29] was 5 throughout.
With `Nc1nc(N)c2cc(S(=O)(=O)c3ccc4ccccc4c3)ccc2n1`, the survivors at day 60 in the assay on Plasmodium berghei [30], in the assay on Plasmodium berghei [8], in the assay on Plasmodium berghei [31] and in the assay on Plasmodium berghei [32] was 5 each time.
